Measurements reported in ChEMBL document CHEMBL3352088, “Novel derivatives of usnic acid effectively inhibiting reproduction of influenza A virus” (Bioorg Med Chem, 2014).

Assay: Antiviral activity against rimantidine, amantidine-resistant Influenza A virus (A/California/07/09(H1N1)) pdm09 infected in MDCK cells assessed as inhibition of viral replication after 1 hrs by hemagglutination assay
Type: functional, Influenza A virus (A/California/07/2009(H1N1))
Details: read-out: ED50 (the source's name)
How it was run: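 MDCK cells were pre-incubated 1 h at 37°C with serial twofold compound dilutions in MEM containing 2 mM arginine, 2 mM glutamine and 2 microgram/mL trypsin, then infected and cultured 48 h at 36°C. Supernatant was mixed with 1% chicken erythrocytes for 1 h at room temperature to read hemagglutination titer. ED50 is the concentration that halves virus production versus untreated cells.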

Q: With `CC(=O)c1c(O)c(C)c(O)c2c1OC1=Cc3c(c(C)nn3-c3ccccc3)C(=O)[C@@]12C` as the compound, how does the EC50 read?
A: 69.5 µM

Q: With `CC(=O)c1c(O)c(C)c(O)c2c1OC1=Cc3c(c(C)nn3-c3ccccc3)C(=O)[C@]12C` as the compound, how does the EC50 read?
A: 56.3 µM

Q: Which EC50 does the source give for `CC(=O)c1c(O)c(C)c(O)c2c1OC1=Cc3c(c(C)nn3-c3ccccc3)[C@@H](O)[C@@]12C` here?
A: 2.4 µM

Q: Which EC50 does the source give for `CC(=O)c1c(O)c(C)c(O)c2c1OC1=CC(=O)/C(=C(/C)NCC(=O)O)C(=O)[C@@]12C` here?
A: 11.2 µM

Q: With `CC(=O)c1c(O)c(C)c(O)c2c1OC1=CC(=O)/C(=C(/C)NCC(=O)O)C(=O)[C@]12C` as the compound, how does the EC50 read?
A: 10.7 µM

Q: Which EC50 does the source give for `CC(=O)c1c(O)c(C)c(O)c2c1OC1=CC(=O)/C(=C(/C)NCCC(=O)O)C(=O)[C@@]12C` here?
A: 7.2 µM

Q: For `CC(=O)c1c(O)c(C)c(O)c2c1OC1=CC(=O)/C(=C(/C)NCCC(=O)O)C(=O)[C@]12C`, which EC50 is on record?
A: 14.5 µM

Q: For `CC(=O)C1=C(O)C=C2O[C@]34O[C@@]3(C(C)=O)C(=O)C(C)=C(O)[C@]4(O)[C@@]2(C)C1=O`, which EC50 is on record?
A: 10.6 µM

Q: With `CC(=O)c1c(O)c(C)c(O)c2c1OC1=CC(=O)/C(=C(/C)NCCCC(=O)O)C(=O)[C@@]12C` as the compound, how does the EC50 read?
A: 35 µM

Q: For `CSCC[C@H](N/C(C)=C1\C(=O)C=C2Oc3c(C(C)=O)c(O)c(C)c(O)c3[C@@]2(C)C1=O)C(=O)O`, which EC50 is on record?
A: 4.2 µM

Q: With `CC(=O)C1=C(O)C[C@H]2Oc3c(C(C)=O)c(O)c(C)c(O)c3[C@@]2(C)C1=O` as the compound, how does the EC50 read?
A: 8.1 µM

Q: For `CC(=O)c1c(O)c(C)c(O)c2c1OC1=CC(=O)/C(=C(/C)N[C@@H](CC(C)C)C(=O)O)C(=O)[C@@]12C`, which EC50 is on record?
A: 6.6 µM

Q: Which EC50 does the source give for `CC(=O)c1c(O)c(C)c(O)c2c1OC1=CC(=O)/C(=C(/C)N[C@H](CC(=O)O)CC(C)C)C(=O)[C@]12C` here?
A: 6.6 µM

Q: Which EC50 does the source give for `CC(=O)c1c(O)c(C)c(O)c2c1OC1=CC(=O)/C(=C(/C)NCCCC(=O)O)C(=O)[C@]12C` here?
A: 28 µM

Q: For `CC(=O)c1c(O)c(C)c(O)c2c1OC1=Cc3c(c(C)nn3-c3cccc(C(F)(F)F)c3)C(=O)[C@@]12C`, which EC50 is on record?
A: 68.4 µM

Q: Which EC50 does the source give for `CC(=O)c1c(O)c(C)c(O)c2c1OC1=Cc3c(c(C)nn3-c3ccccc3)[C@H](O)[C@]12C` here?
A: 12 µM

Q: With `COc1c(C)c(O)c(C(=O)/C=C/c2ccccc2)c2c1[C@]1(C)C(=Cc3c(c(C)nn3-c3ccccc3)[C@H]1O)O2` as the compound, how does the EC50 read?
A: 32.7 µM

Q: Which EC50 does the source give for `COc1c(C)c(O)c(C(=O)/C=C/c2ccc(Cl)cc2)c2c1[C@]1(C)C(=Cc3c(c(C)nn3-c3ccccc3)[C@H]1O)O2` here?
A: 55.1 µM

Q: For `COc1ccccc1/C=C/C(=O)c1c(O)c(C)c(OC)c2c1OC1=Cc3c(c(C)nn3-c3ccccc3)[C@@H](O)[C@@]12C`, which EC50 is on record?
A: 82.7 µM

Q: With `COc1ccc(/C=C/C(=O)c2c(O)c(C)c(OC)c3c2OC2=Cc4c(c(C)nn4-c4ccccc4)[C@@H](O)[C@@]23C)cc1OC` as the compound, how does the EC50 read?
A: 34.5 µM

Q: For `COc1cccc(/C=C/C(=O)c2c(O)c(C)c(OC)c3c2OC2=Cc4c(c(C)nn4-c4ccccc4)[C@@H](O)[C@@]23C)c1OC`, which EC50 is on record?
A: 50.7 µM

Q: With `COc1ccc(/C=C/C(=O)c2c(O)c(C)c(OC)c3c2OC2=Cc4c(c(C)nn4-c4ccccc4)[C@@H](O)[C@@]23C)c(OC)c1OC` as the compound, how does the EC50 read?
A: 32.8 µM

Q: With `COc1cc(/C=C/C(=O)c2c(O)c(C)c(OC)c3c2OC2=Cc4c(c(C)nn4-c4ccccc4)[C@@H](O)[C@@]23C)cc(OC)c1OC` as the compound, how does the EC50 read?
A: 8.2 µM

Q: Which EC50 does the source give for `COc1ccc(OC)c(/C=C/C(=O)c2c(O)c(C)c(OC)c3c2OC2=Cc4c(c(C)nn4-c4ccccc4)[C@@H](O)[C@@]23C)c1` here?
A: 25.9 µM

Q: For `COc1ccc(/C=C/C(=O)c2c(O)c(C)c(OC)c3c2OC2=Cc4c(c(C)nn4-c4ccccc4)[C@@H](O)[C@@]23C)c(OC)c1`, which EC50 is on record?
A: 25.9 µM

Q: With `COc1c(C)c(O)c(C(=O)/C=C/c2ccc(SC)cc2)c2c1[C@]1(C)C(=Cc3c(c(C)nn3-c3ccccc3)[C@H]1O)O2` as the compound, how does the EC50 read?
A: 53 µM

Q: For `COc1cccc(/C=C/C(=O)c2c(O)c(C)c(OC)c3c2OC2=Cc4c(c(C)nn4-c4ccccc4)C(=O)[C@@]23C)c1OC`, which EC50 is on record?
A: 8.7 µM

Q: With `COc1ccc(-c2cc(-c3c(O)c(C)c(OC)c4c3OC3=Cc5c(c(C)nn5-c5ccccc5)[C@@H](O)[C@@]34C)n[nH]2)cc1` as the compound, how does the EC50 read?
A: 102 µM

Q: With `COc1c(C)c(O)c(C(=O)/C=C/c2ccccc2)c2c1[C@@]1(C)C(=Cc3c(c(C)nn3-c3ccccc3)[C@@H]1O)O2` as the compound, how does the EC50 read?
A: 60.6 µM

Q: Which EC50 does the source give for `COc1c(C)c(O)c(C(=O)/C=C/c2ccc(Cl)cc2)c2c1[C@@]1(C)C(=Cc3c(c(C)nn3-c3ccccc3)[C@@H]1O)O2` here?
A: 79.4 µM

Q: With `COc1ccccc1/C=C/C(=O)c1c(O)c(C)c(OC)c2c1OC1=Cc3c(c(C)nn3-c3ccccc3)[C@H](O)[C@]12C` as the compound, how does the EC50 read?
A: 64.9 µM

Q: Which EC50 does the source give for `COc1cccc(/C=C/C(=O)c2c(O)c(C)c(OC)c3c2OC2=Cc4c(c(C)nn4-c4ccccc4)[C@H](O)[C@]23C)c1OC` here?
A: 76.4 µM

Q: Which EC50 does the source give for `CC(=O)C1=C(O)C=C2Oc3c4c(c(C)c(O)c3[C@]2(C)C1=O)OCC4=O` here?
A: 64.3 µM

Q: With `CC(=O)C1=C(O)C=C2Oc3c4c(c(C)c(O)c3[C@@]2(C)C1=O)OCC4=O` as the compound, how does the EC50 read?
A: 64.3 µM

Q: For `COc1ccccc1/C=C1\Oc2c(C)c(O)c3c(c2C1=O)OC1=CC(O)=C(C(C)=O)C(=O)[C@@]13C`, which EC50 is on record?
A: 4.8 µM

Q: Which EC50 does the source give for `CC(=O)C1=C(O)C=C2Oc3c4c(c(C)c(O)c3[C@@]2(C)C1=O)O/C(=C\c1ccc(Br)cc1)C4=O` here?
A: 4.7 µM

Q: For `CC(=O)C1=C(O)C=C2Oc3c4c(c(C)c(O)c3[C@@]2(C)C1=O)O/C(=C\c1ccncc1)C4=O`, which EC50 is on record?
A: 7.7 µM

Q: Which EC50 does the source give for `CC(=O)C1=C(O)C=C2Oc3c4c(c(C)c(O)c3[C@@]2(C)C1=O)O/C(=C\c1cccnc1)C4=O` here?
A: 7 µM

Q: For `CC(=O)C1=C(O)C=C2Oc3c(C(=O)CSc4nc5ccccc5s4)c(O)c(C)c(O)c3[C@@]2(C)C1=O`, which EC50 is on record?
A: 29.5 µM

Q: Which EC50 does the source give for `CC(=O)C1=C(O)C=C2Oc3c(C(=O)CSc4nc5ccccc5o4)c(O)c(C)c(O)c3[C@@]2(C)C1=O` here?
A: 2 µM

Q: Which EC50 does the source give for `CC(=O)C1=C(O)C=C2Oc3c(C(=O)CSCc4ccccc4)c(O)c(C)c(O)c3[C@@]2(C)C1=O` here?
A: 2.1 µM

Q: With `CC(=O)C1=C(O)C=C2Oc3c(C(=O)CSCc4ccc(C)cc4)c(O)c(C)c(O)c3[C@@]2(C)C1=O` as the compound, how does the EC50 read?
A: 2.1 µM

Q: Which EC50 does the source give for `CC(=O)C1=C(O)C=C2Oc3c(C(=O)CSCc4ncccc4C(=O)O)c(O)c(C)c(O)c3[C@@]2(C)C1=O` here?
A: 56.3 µM

Q: For `COc1c(C)c(O)c2c(c1C(=O)CSC1=NCCS1)OC1=CC(O)=C(C(C)=O)C(=O)[C@@]12C`, which EC50 is on record?
A: 14.7 µM

Q: For `COc1ccc2[nH]c(SCC(=O)c3c(OC)c(C)c(O)c4c3OC3=CC(O)=C(C(C)=O)C(=O)[C@@]34C)nc2c1`, which EC50 is on record?
A: 24.3 µM

Q: For `COc1c(C)c(O)c2c(c1C(=O)CSc1nc3ccccc3o1)OC1=CC(O)=C(C(C)=O)C(=O)[C@]12C`, which EC50 is on record?
A: 23.7 µM

Q: Which EC50 does the source give for `COc1c(C)c(O)c2c(c1C(=O)CSCCC(=O)O)OC1=CC(O)=C(C(C)=O)C(=O)[C@@]12C` here?
A: 161 µM

Q: Which EC50 does the source give for `CC(=O)C1=C(O)C=C2Oc3c(C(C)=O)c(OC(F)(Cl)C(F)F)c(C)c(O)c3[C@@]2(C)C1=O` (stereo not given in full) here?
A: 7.2 µM

Q: For `CC(=O)C1=C(O)C=C2Oc3c(C(C)=O)c(OC(=O)c4ccccc4Br)c(C)c(OC(=O)c4ccccc4Br)c3[C@@]2(C)C1=O`, which EC50 is on record?
A: 7.8 µM

Q: With `CC(=O)C1=C(O)C=C2O[C@@]34O[C@]3(C(C)=O)C(=O)C(C)=C(O)[C@@]4(O)[C@]2(C)C1=O` as the compound, how does the EC50 read?
A: 28.7 µM

Q: With `CC(=O)[C@@]12O[C@@]13OC1=Cc4c(c(C)nn4-c4ccccc4)C(=O)[C@]1(C)[C@@]3(O)C(O)=C(C)C2=O` as the compound, how does the EC50 read?
A: 13.4 µM

Q: For `COc1c(C)c(O)c(C(C)=O)c2c1[C@]1(C)C(=Cc3c(c(C)nn3-c3ccccc3)CC13CO3)O2` (single isomer, unassigned; (+)), which EC50 is on record?
A: 262 µM

Q: For `COc1c(C)c(O)c(C(=O)/C=C/c2ccccc2)c2c1[C@]1(C)C(=Cc3c(c(C)nn3-c3ccccc3)CC13CO3)O2` (single isomer, unassigned; (+)), which EC50 is on record?
A: 5.5 µM

Q: Which EC50 does the source give for `CC(=O)C1=C(O)C=C2Oc3c(C(C)=O)c(O)c(C)c(O)c3[C@@]2(C)C1=O` [(+)-USNIC ACID] here?
A: 51.7 µM

Q: With `CC(=O)C1=C(O)C=C2Oc3c(C(C)=O)c(O)c(C)c(O)c3[C@]2(C)C1=O` [(-)-USNIC ACID] as the compound, how does the EC50 read?
A: 13.1 µM
